In brackets after ≈: the same amount, converted by molar mass. Activity calls are given as the source filed them. The rule behind the calls is not given here.
Legend:
Cladosporium herbarum = test: Antifungal activity against Cladosporium herbarum assessed as inhibition zone in mycelial layer assessed per spot by TLC bioautography assay; format: functional
In short: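 TLC bioautography with Cladosporium herbarum strain VIAM-MA1511 as the mycelial layer. Compounds were applied as a dilution series from 100 to 25 μg/spot, and plates were held 3 days. The MIC was the first amount in the series that gave a homogeneous inhibition zone in the mycelial layer.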

Pyricularia grisea = test: Antifungal activity against Pyricularia grisea assessed as inhibition of germ-tube development by microdilution method; format: functional, organism-based
In short: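 Pyricularia grisea isolate from infected rice leaves (Thailand), tested in 4% malt extract broth by microdilution. Stock in acetone/malt extract emulsified with 0.2% Tween 80, diluted 2-fold; final range 200–0.78 μg/mL. Inoculum 10⁴ CFU conidia per well. Incubated 16 h at room temperature, stopped with lactophenol blue. Germ-tube size measured by pixel counts of 10 conidia per well. EC50/EC90 by probit; MIC is the first concentration giving total inhibition.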

Structure (SMILES): CC(C)CC(=O)OCC#CCc1cc2ccccc2c(=O)o1 [CAPILLARIN ISOVALERATE]
- Activity (Cladosporium herbarum): inactive
- EC50 (Pyricularia grisea): 5 µg/mL (≈ 16.8 µM)
- EC90 (Pyricularia grisea): 13 µg/mL (≈ 43.6 µM)
- MIC (Pyricularia grisea): 25 µg/mL (≈ 83.8 µM)

Structure (SMILES): C[C@@H](O)/C=C/c1cc2ccccc2c(=O)o1
- MIC (Cladosporium herbarum): 100 µg
- EC50 (Pyricularia grisea): 140 µg/mL (≈ 647 µM)
- EC90 (Pyricularia grisea): 292 µg/mL (≈ 1350 µM)
- MIC (Pyricularia grisea): > 200 µg/mL

Structure (SMILES): CC[C@H]1O[C@@H]1c1cc2ccccc2c(=O)o1 (racemic)
- MIC (Cladosporium herbarum): 50 µg
- Activity (Pyricularia grisea): inactive

Structure (SMILES): CC/C=C/c1cc2ccccc2c(=O)o1
- MIC (Cladosporium herbarum): 100 µg
- EC50 (Pyricularia grisea): 11 µg/mL (≈ 54.9 µM)
- EC90 (Pyricularia grisea): 19 µg/mL (≈ 94.9 µM)
- MIC (Pyricularia grisea): 25 µg/mL (≈ 125 µM)

Structure (SMILES): CC[C@@H](O)[C@H](O)c1cc2ccccc2c(=O)o1 (relative stereo)
- Activity (Pyricularia grisea): inactive

Structure (SMILES): CC[C@H](O)[C@H](O)c1cc2ccccc2c(=O)o1 (relative stereo)
- Activity (Pyricularia grisea): inactive

Structure (SMILES): CCCC(Br)(Br)c1cc2ccccc2c(=O)o1
- MIC (Cladosporium herbarum): 50 µg
- EC50 (Pyricularia grisea): 22 µg/mL (≈ 61.1 µM)
- MIC (Pyricularia grisea): > 200 µg/mL

Structure (SMILES): CCCC(Br)c1cc2ccccc2c(=O)o1 (centres undefined)
- MIC (Cladosporium herbarum): 25 µg
- EC50 (Pyricularia grisea): 35 µg/mL (≈ 124 µM)
- EC90 (Pyricularia grisea): 96 µg/mL (≈ 341 µM)
- MIC (Pyricularia grisea): 100 µg/mL (≈ 356 µM)

Structure (SMILES): CC(=O)/C=C/c1cc2ccccc2c(=O)o1
- MIC (Cladosporium herbarum): <25 µg
- EC50 (Pyricularia grisea): 5 µg/mL (≈ 23.3 µM)
- EC90 (Pyricularia grisea): 21 µg/mL (≈ 98 µM)
- MIC (Pyricularia grisea): 25 µg/mL (≈ 117 µM)

Structure (SMILES): CC(O)C#Cc1cc2ccccc2c(=O)o1 (centres undefined)
- MIC (Cladosporium herbarum): 100 µg
- EC50 (Pyricularia grisea): 0.9 µg/mL (≈ 4.2 µM)
- MIC (Pyricularia grisea): 50 µg/mL (≈ 233 µM)

Structure (SMILES): CC#CCc1cc2cccc(O)c2c(=O)o1
- Activity (Cladosporium herbarum): inactive
- EC50 (Pyricularia grisea): 2 µg/mL (≈ 9.34 µM)
- EC90 (Pyricularia grisea): 102 µg/mL (≈ 476 µM)
- MIC (Pyricularia grisea): 100 µg/mL (≈ 467 µM)

Structure (SMILES): CC[C@H](O)Cc1cc2ccccc2c(=O)o1
- MIC (Cladosporium herbarum): 100 µg
- EC50 (Pyricularia grisea): 25 µg/mL (≈ 115 µM)
- MIC (Pyricularia grisea): > 200 µg/mL

Structure (SMILES): CCC#Cc1cc2ccccc2c(=O)o1 [CORFIN]
- MIC (Cladosporium herbarum): >100 µg
- EC50 (Pyricularia grisea): 3 µg/mL (≈ 15.1 µM)
- EC90 (Pyricularia grisea): 99 µg/mL (≈ 499 µM)
- MIC (Pyricularia grisea): 100 µg/mL (≈ 504 µM)

Structure (SMILES): CC/C=C/c1cc2c(O)cccc2c(=O)o1 [ARTEMIDINOL]
- MIC (Cladosporium herbarum): >100 µg
- EC50 (Pyricularia grisea): 12 µg/mL (≈ 55.5 µM)
- EC90 (Pyricularia grisea): 32 µg/mL (≈ 148 µM)
- MIC (Pyricularia grisea): 50 µg/mL (≈ 231 µM)

Structure (SMILES): COC1=CC(=O)C[C@@H](C)[C@]12Oc1c(Cl)c(OC)cc(OC)c1C2=O [GRISEOFULVIN]
- EC50 (Pyricularia grisea): 4 µg/mL (≈ 11.3 µM)
- MIC (Pyricularia grisea): > 200 µg/mL

Structure (SMILES): CC[C@H](Cc1cc2ccccc2c(=O)o1)OC
- MIC (Cladosporium herbarum): >100 µg
- Activity (Pyricularia grisea): inactive

Structure (SMILES): CCC(Br)C(Br)c1cc2ccccc2c(=O)o1 (centres undefined)
- MIC (Cladosporium herbarum): 100 µg

Structure (SMILES): O=c1occc2ccccc12 [ISOCOUMARIN]
- EC50 (Pyricularia grisea): 83 µg/mL (≈ 568 µM)
- MIC (Pyricularia grisea): > 200 µg/mL

Structure (SMILES): COc1cc(O)c2c(c1)C[C@@H](C)OC2=O
- MIC (Cladosporium herbarum): 25 µg
- EC50 (Pyricularia grisea): 47 µg/mL (≈ 226 µM)
- EC90 (Pyricularia grisea): 106 µg/mL (≈ 509 µM)
- MIC (Pyricularia grisea): 200 µg/mL (≈ 961 µM)

Structure (SMILES): CN(CC[C@H](N)CC(=O)N[C@H]1C=C[C@H](n2ccc(N)nc2=O)O[C@@H]1C(=O)O)C(=N)N [BLASTICIDIN_S]
- EC50 (Pyricularia grisea): 13 µg/mL (≈ 30.8 µM)
- MIC (Pyricularia grisea): > 200 µg/mL

Structure (SMILES): CO/N=C(/C(=O)OC)c1ccccc1COc1ccccc1C [KRESOXIM-METHYL]
- EC50 (Pyricularia grisea): 0.003 µg/mL (≈ 0.00957 µM)
- MIC (Pyricularia grisea): > 200 µg/mL

Structure (SMILES): CCCC(O)c1cc2ccccc2c(=O)o1 (centres undefined)
- MIC (Cladosporium herbarum): 100 µg
- EC50 (Pyricularia grisea): 37 µg/mL (≈ 170 µM)
- EC90 (Pyricularia grisea): 83 µg/mL (≈ 380 µM)
- MIC (Pyricularia grisea): 100 µg/mL (≈ 458 µM)

Structure (SMILES): CCCCc1cc2ccccc2c(=O)o1 [DIHYDROARTEMIDIN]
- MIC (Cladosporium herbarum): 100 µg
- EC50 (Pyricularia grisea): 10 µg/mL (≈ 49.4 µM)
- EC90 (Pyricularia grisea): 40 µg/mL (≈ 198 µM)
- MIC (Pyricularia grisea): 50 µg/mL (≈ 247 µM)

Structure (SMILES): CC[C@@H]1O[C@H]1c1cc2ccccc2c(=O)o1
- MIC (Cladosporium herbarum): 25 µg
- EC50 (Pyricularia grisea): 93 µg/mL (≈ 430 µM)
- MIC (Pyricularia grisea): > 200 µg/mL

Structure (SMILES): C=C/C=C/c1cc2ccccc2c(=O)o1
- MIC (Cladosporium herbarum): 25 µg
- EC50 (Pyricularia grisea): 14 µg/mL (≈ 70.6 µM)
- EC90 (Pyricularia grisea): 45 µg/mL (≈ 227 µM)
- MIC (Pyricularia grisea): 50 µg/mL (≈ 252 µM)

Structure (SMILES): CC/C=C/c1cc2cccc(O)c2c(=O)o1
- MIC (Cladosporium herbarum): >100 µg
- EC50 (Pyricularia grisea): 4 µg/mL (≈ 18.5 µM)
- EC90 (Pyricularia grisea): 19 µg/mL (≈ 87.9 µM)
- MIC (Pyricularia grisea): 25 µg/mL (≈ 116 µM)

Structure (SMILES): CC/C=C(\Br)c1cc2ccccc2c(=O)o1
- MIC (Cladosporium herbarum): <25 µg
- EC50 (Pyricularia grisea): 2 µg/mL (≈ 7.17 µM)
- EC90 (Pyricularia grisea): 9 µg/mL (≈ 32.2 µM)
- MIC (Pyricularia grisea): 12 µg/mL (≈ 43 µM)

Structure (SMILES): CC#CCc1cc2ccccc2c(=O)o1 [CAPILLARIN]
- Activity (Cladosporium herbarum): inactive
- EC50 (Pyricularia grisea): 37 µg/mL (≈ 187 µM)
- EC90 (Pyricularia grisea): 92 µg/mL (≈ 464 µM)
- MIC (Pyricularia grisea): 100 µg/mL (≈ 504 µM)

Structure (SMILES): CCCCNC(=O)n1c(NC(=O)OC)nc2ccccc21 [BENOMYL]
- MIC (Cladosporium herbarum): <25 µg
- EC50 (Pyricularia grisea): 0.06 µg/mL (≈ 0.207 µM)
- MIC (Pyricularia grisea): 200 µg/mL (≈ 689 µM)

Structure (SMILES): CC(=O)OC(C)/C=C/c1cc2ccccc2c(=O)o1 (centres undefined)
- MIC (Cladosporium herbarum): 50 µg
- EC50 (Pyricularia grisea): 8 µg/mL (≈ 31 µM)
- EC90 (Pyricularia grisea): 30 µg/mL (≈ 116 µM)
- MIC (Pyricularia grisea): 50 µg/mL (≈ 194 µM)
